OX1R antag-1: antagonists of human orexin 1 receptor (OX1R); hit rate 1.8% among 330,000; Orexin/Hypocretin receptor type 1 (Homo sapiens), O43613; inhibition, % at 6.6 µM; OX1R-expressing cells, FRET antagonist read-out; AID 485270, 2010; in the data active = inhibition mostly above about 38%, no sharp cut-off; inactive = mostly below about 40%;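 also: 0% = agonist challenge alone and 100% = reference antagonist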
GalR3 antagonist: GalR3 antagonists in HEK293 cells, primary screen, cell-based, fluorescence readout; HEK293 GalR3-CNG cAMP membrane potential fluorescence; galR3 body fused to GalR1 C-terminus; inhibition, % at 3 µM; hit rate 0.44% among 360,000; AID 651719, 2012;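 active = inhibition above the screen-wide average plus 3 SD, cut at about 13% in these data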;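 also: forskolin and galanin both at EC90 stimulate the cells; cAMP rise reported by CNG channel membrane potential dye signal; 0% = forskolin plus galanin with DMSO and 100% = forskolin alone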
Target sequence (O60755 1-299 limits assumed): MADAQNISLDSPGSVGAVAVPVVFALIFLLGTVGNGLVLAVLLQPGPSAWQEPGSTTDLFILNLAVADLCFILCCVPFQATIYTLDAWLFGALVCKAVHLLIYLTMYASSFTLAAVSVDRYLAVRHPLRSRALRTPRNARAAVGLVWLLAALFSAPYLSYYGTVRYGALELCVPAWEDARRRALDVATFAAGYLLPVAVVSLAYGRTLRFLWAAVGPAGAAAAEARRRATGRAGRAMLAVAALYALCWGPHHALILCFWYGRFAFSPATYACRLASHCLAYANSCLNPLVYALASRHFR
CHO parental Ca: ATP-evoked calcium signal inhibitors, parental CHO, primary screen, counter-screen for OX1R antagonist project, cell-based, fluorescence, Fluo-8 calcium dye; hit rate 0.63% among 330,000; parental CHO-K1, ATP-induced calcium, Fluo-8 fluorescence; inhibition, % at 5.6 µM;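 active = inhibition above that plate's mean sample inhibition plus 3 SD, cut at about 26% in these data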;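 also: 0% = ATP-challenged DMSO wells and 100% = DMSO wells without ATP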
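test system = CHO parental line | reagent = ATP stimulus | measured by = intracellular calcium via Fluo-8 no-wash fluorescent dye | control set = ATP and no-ATP DMSO wells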
TAAR1 ag: human TAAR1 agonists, primary screen, Fluo-8 calcium fluorescence, CHO RD-HGA16 cells | Trace amine-associated receptor 1 (Homo sapiens), Q96RJ0 | vehicle wells 0%, saturating PEA agonist 100% | activation, % at 3 µM | hit rate 0.99% among 360,000;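 active = activation above the mean activation of all test compounds in the run plus 3 SD, cut at about 38% in these data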
Target sequence (Q96RJ0 whole entry, looked up): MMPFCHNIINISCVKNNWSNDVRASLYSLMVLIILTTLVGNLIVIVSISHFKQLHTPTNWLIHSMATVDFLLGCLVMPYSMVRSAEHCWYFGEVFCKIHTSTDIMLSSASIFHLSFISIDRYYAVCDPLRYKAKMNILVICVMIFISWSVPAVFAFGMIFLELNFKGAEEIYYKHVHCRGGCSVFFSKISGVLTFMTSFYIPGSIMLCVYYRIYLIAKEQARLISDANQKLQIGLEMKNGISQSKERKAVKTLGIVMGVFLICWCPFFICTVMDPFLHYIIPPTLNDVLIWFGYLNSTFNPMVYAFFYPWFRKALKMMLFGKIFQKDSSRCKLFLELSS
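System: CHO-derived RD-HGA16 cells with stable Gα16 and human TAAR1. Times: 17-24 h plating, Fluo-8 75 min 37 °C, 30 min RT. Measured by: calcium-sensitive Fluo-8 signal, excitation 470-495, emission 515-575 nm. Read-out basis: % activation relative to PEA EC100 response. Control set: DMSO and PEA EC100. Repeats: no replicates (n 1).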
TAAR1 antag: human TAAR1 antagonists, primary screen, Fluo-8 calcium fluorescence, CHO RD-HGA16 cells | Trace amine-associated receptor 1 (Homo sapiens), Q96RJ0 | antagonist | inhibition, % at 3 µM | hit rate 1.5% among 360,000 | AID 624466, 2012;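 active = inhibition above a per-plate cutoff, the mean inhibition of test compounds on that plate plus 3 SD, cut at about 49% in these data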;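 also: 0% = DMSO plus EC80 beta-PEA response and 100% = DMSO alone without agonist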
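System: CHO RD-HGA16 cells bearing hTAAR1. Reagent: EC80 β-phenethylamine stimulus. Schedule: seeding 17-24 h prior, 75-min 37 °C, 30-min RT dye loading. Signal: Fluo-8 intracellular calcium dye fluorescence, real-time kinetic reads. Read-out: % inhibition from peak post-agonist over basal fluorescence ratio. Benchmarks: vehicle wells and EC80 agonist wells. Replicates: n of 1.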
OX1R antag-2: OX1R (HCRTR1) antagonists, primary screen, fluorescence, CHO/OX1R cells, Fluo-8 calcium, orexin A; Fluo-8 calcium fluorescence; inhibition, % at 5 µM; Orexin/Hypocretin receptor type 1 (Homo sapiens), O43613; AID 434989, 2010; hit rate 0.43% among 330,000;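 active = inhibition above its plate's threshold, mean inhibition of all tested compounds on the plate plus 3 SD, cut at about 37% in these data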;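 also: 0% = orexin A challenge wells and 100% = SB-334867-A antagonist wells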
TAAR1 ag conf: human TAAR1 agonists, retest of hits, confirmation, Fluo-8 calcium fluorescence, CHO RD-HGA16 cells. shares compounds with TAAR1 ag. scaled: DMSO 0%, maximal phenethylamine 100%. activation, % at 3 µM. AID 651783, 2012. hit rate 82% among 2,400;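 active = activation above a cutoff set at the run's mean compound activation plus 3 SD, cut at about 39% in these data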
Ga16 ag counter: nonselective calcium mobilization agonists, CHO-Ga16 cells, counter-screen for hTAAR1 agonist project, cell-based, fluorescence, CHO-Ga16 parental line; hit rate 50% among 2,400; Fluo-8 calcium fluorescence; normalized to maximal ATP response, DMSO zero; activation, % at 3 µM; shares compounds with TAAR1 ag; AID 651787, 2012;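 active = activation above the run cutoff, the mean activation over all tested wells plus 3 SD, cut at about 12% in these data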;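 also: 0% = DMSO wells and 100% = maximal ATP response on the peak over basal ratio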
TAAR1 desensitize: TAAR1 desensitization by agonist hits, confirmation, counter-screen for TAAR1 agonist project, cell-based, fluorescence, tachyphylaxis; shares compounds with TAAR1 ag; CHO RD-HGA16 hTAAR1, Fluo-8 calcium, beta-PEA response inhibition; inhibition, % at 3 µM; hit rate 46% among 2,400; AID 651951, 2012;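 active = inhibition above the run cutoff, the mean inhibition of all test compounds plus 3 SD, cut at about 49% in these data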;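 also: beta-PEA stimulus applied at its EC80; loss of beta-PEA calcium signal after compound pretreatment read as receptor desensitization; 0% = DMSO with beta-PEA at EC80 and 100% = DMSO alone without agonist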
Ga16 nonsel ant: inhibition of ATP-evoked calcium response in CHO-Ga16 cells, counter-screen for TAAR1 agonist project, cell-based, fluorescence; shares compounds with TAAR1 ag; CHO-Ga16 ATP-induced calcium, Fluo-8 fluorescence; inhibition, % at 3 µM; hit rate 39% among 2,400; AID 651952, 2012;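 active = inhibition above the plate's mean compound inhibition plus 3 SD, computed per plate, cut at about 22% in these data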;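 also: 0% = EC80 ATP with DMSO and 100% = DMSO wells without ATP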
Starred values were filed as active, the others as inactive. Only some compounds are listed: those with a hit (about 4.3% of all), similar ones and a draw of the others.

Cc1cc(NC(=O)CSc2ccnc(=O)[nH]2)no1 was read as OX1R antag-1 1, GalR3 antagonist -3, CHO parental Ca -11, TAAR1 ag 0, TAAR1 antag -15 and OX1R antag-2 -6.
Screening O=C(Nc1ccccc1)N1CCc2ccccc2C1 returned OX1R antag-1 3, GalR3 antagonist 5, CHO parental Ca -17, TAAR1 ag 48*, TAAR1 antag 20, OX1R antag-2 0, TAAR1 ag conf 54*, Ga16 ag counter 5, TAAR1 desensitize 14 and Ga16 nonsel ant 5.
For CCCCC(=O)NNC(=S)NC(=O)c1ccc(C)cc1 the results were OX1R antag-1 4, GalR3 antagonist 0, CHO parental Ca -1, TAAR1 ag 98*, TAAR1 antag 36, OX1R antag-2 -6, TAAR1 ag conf 83*, Ga16 ag counter 82*, TAAR1 desensitize 38 and Ga16 nonsel ant 40*.
Screening COc1cc(NCCCn2cnc3c(OC)ncnc32)cc(OC)c1OC returned GalR3 antagonist -3, TAAR1 ag 5 and TAAR1 antag 4.
`C[C@@H](C(=O)NCCc1ccccc1)N1C(=O)N2CCc3c([nH]c4ccccc34)[C@@]2(C)C1=O` gave OX1R antag-1 15, GalR3 antagonist -4, CHO parental Ca -17, TAAR1 ag 71*, TAAR1 antag 68*, OX1R antag-2 -22, TAAR1 ag conf 68*, Ga16 ag counter 5, TAAR1 desensitize 31 and Ga16 nonsel ant 13.
For O=C(CCCn1c(=S)[nH]c2cc3c(cc2c1=O)OCO3)NCc1cccc(Cl)c1 the results were OX1R antag-1 14, GalR3 antagonist 1, CHO parental Ca -18, TAAR1 ag 4, TAAR1 antag -20 and OX1R antag-2 -16.
For COc1ccc(C(=O)NC(=S)NNC(=O)c2c(-c3ccccc3)noc2C)cc1OC the results were OX1R antag-1 6, GalR3 antagonist -4, CHO parental Ca -5, TAAR1 ag 68*, TAAR1 antag -1, OX1R antag-2 -23, TAAR1 ag conf 70*, Ga16 ag counter 47*, TAAR1 desensitize 24 and Ga16 nonsel ant 11.
Screening Cc1ccc(C)c(Nc2c([N+](=O)[O-])ccc3nonc23)c1 returned OX1R antag-1 -4, GalR3 antagonist -10, CHO parental Ca -14, TAAR1 ag 72*, TAAR1 antag -4, OX1R antag-2 -42, TAAR1 ag conf 66*, Ga16 ag counter 40*, TAAR1 desensitize -8 and Ga16 nonsel ant -12.
Screening COc1cc2c(-c3ccc(O)cc3)nc3c(c(C)nn3-c3ccccc3)c2cc1OC returned OX1R antag-1 20, GalR3 antagonist -11, CHO parental Ca -8, TAAR1 ag 40*, TAAR1 antag 50*, OX1R antag-2 13, TAAR1 ag conf 22, Ga16 ag counter 14*, TAAR1 desensitize 49* and Ga16 nonsel ant 38*.
CC1(c2ccc(OC(F)F)cc2)NC(=O)N(CC(=O)Nc2cccc(F)c2)C1=O (configuration not stated) was read as OX1R antag-1 11, GalR3 antagonist -1, CHO parental Ca 53*, TAAR1 ag 138*, TAAR1 antag 98*, OX1R antag-2 67*, TAAR1 ag conf 120*, Ga16 ag counter 84*, TAAR1 desensitize 97* and Ga16 nonsel ant 72*.
`O=C(Nc1ccccc1)c1ccc(Nc2c([N+](=O)[O-])cc([N+](=O)[O-])c3ccccc23)cc1` gave OX1R antag-1 10, GalR3 antagonist -3, CHO parental Ca 7, TAAR1 ag 9, TAAR1 antag 41 and OX1R antag-2 10.
Screening COc1ccc2c(COC(=O)CNS(=O)(=O)c3ccccc3)cc(=O)oc2c1 returned OX1R antag-1 8, GalR3 antagonist -6, CHO parental Ca -12, TAAR1 ag 2, TAAR1 antag -22 and OX1R antag-2 -17.
O=C(NCCC(=O)N1CCCC(C(F)(F)F)C1)c1ccc(Br)cc1 (configuration not stated) was read as OX1R antag-1 16, GalR3 antagonist -3, CHO parental Ca -13, TAAR1 ag 0, TAAR1 antag 5 and OX1R antag-2 -19.
Screening CC(C)(C)OC(=O)N1CCC(C(=O)Nc2ccc(C(=O)NCCc3ccccc3)cc2)CC1 returned GalR3 antagonist 5, TAAR1 ag 31 and TAAR1 antag 44.
`Cc1ccc(-c2csc(NC(=O)CSc3nc4ccccc4c(=O)n3CCCN(C)C)n2)cc1` gave OX1R antag-1 11, GalR3 antagonist -4, CHO parental Ca -4, TAAR1 ag 6, TAAR1 antag 8 and OX1R antag-2 -10.
Screening O=C1/C(=C/c2ccc(O)c(O)c2)Oc2cc(O)ccc21 returned OX1R antag-1 24, GalR3 antagonist 3, CHO parental Ca 15, TAAR1 ag 4, TAAR1 antag -7 and OX1R antag-2 14.
Screening CCOc1ccc(-c2c(C(=O)N/N=C/c3ccco3)nnn2-c2nonc2N)cc1 returned OX1R antag-1 15, GalR3 antagonist -2, CHO parental Ca -18, TAAR1 ag 92*, TAAR1 antag -13, OX1R antag-2 -7, TAAR1 ag conf 64*, Ga16 ag counter 49*, TAAR1 desensitize 16 and Ga16 nonsel ant 6.
